Assay results from ChEMBL document CHEMBL1139008, “Synthesis and antiviral evaluation of alkoxyalkyl derivatives of 9-(S)-(3-hydroxy-2-phosphonomethoxypropyl)adenine against cytomegalovirus and orthopoxviruses” (J Med Chem, 2006).

Key:
[1] = system: HFF; experiment: Selectivity index, CC50 in HFF cell/ EC50 against cowpox virus; assay type: functional
Procedure, shortened: (§1)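 Selectivity index is the ratio of CC50 (HFF neutral red uptake) to EC50 from the matching plaque reduction assay.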

[2] = system: HFF; experiment: Selectivity index, CC50 in HFF cell/ EC50 against HCMV; assay type: functional; procedure, shortened: as §1
[3] = system: HFF; experiment: Cytotoxicity against HFF cell; assay type: functional; details: Homo sapiens
[4] = system: Vaccinia virus; experiment: Antiviral activity against Vaccinia virus Copenhagen replication in HFF cells; assay type: functional, organism-based; details: Orthopoxvirus vaccinia
[5] = system: Murid betaherpesvirus 1; experiment: Antiviral activity against MCMV Smith replication; assay type: functional, organism-based; details: Murid betaherpesvirus 1, Smith
Procedure, shortened: (§2)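 Plaque reduction used HCMV AD-169 in HFF cells (plated 2 days ahead) or MCMV Smith in MEF cells (plated 1 day ahead), at 20-30 PFU/well in triplicate with 1 h adsorption. Infected cells were then given MEM (2% FBS) with compound diluted 1:5 from 100 µM. Plates ran 7 days (MCMV) or 8 days (HCMV) at 37 °C, followed by 6 h neutral red staining. EC50 is the concentration giving 50% plaque reduction.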

[6] = system: HFF; experiment: Selectivity index, CC50 in HFF cell/ EC50 against vaccinia virus; assay type: functional; procedure, shortened: as §1
[7] = system: Cowpox virus; experiment: Antiviral activity against Cowpox virus Brighton replication in HFF cells; assay type: functional, organism-based
[8] = system: HFF; experiment: Selectivity index, CC50 in HFF cell/ EC50 against MCMV; assay type: functional; procedure, shortened: as §1
[9] = system: Human betaherpesvirus 5; experiment: Antiviral activity against HCMV AD-169 replication; assay type: functional, organism-based; details: Human betaherpesvirus 5, AD-169; procedure, shortened: as §2

Row | SMILES | Selectivity index [1] | Selectivity index [2] | CC50 [3] | EC50 [4] | EC50 [5] | Selectivity index [6] | EC50 [7] | Selectivity index [8] | EC50 [9]
1 | CCCCCCCC/C=C\CCCCCCCCOCCOP(=O)([O-])CO[C@H](CO)Cn1cnc2c(N)ncnc21.[Na+] | 900 | 2100 | 6300 nM | 3 nM | 40 nM | 2100 | 7 nM | 158 | 3 nM
2 | CCCCCCCCCCCCCCCCOCCCOP(=O)([O-])CO[C@H](CO)Cn1cnc2c(N)ncnc21.[Na+] | 485 | 3233 | 9700 nM |  | 2 nM | 970 |  | 485 | 3 nM
3 | CCCCCCCCCCCCCCCCCCOCCOP(=O)(O)CO[C@H](CO)Cn1ccc(N)nc1=O |  |  |  | 200 nM | 1 nM |  | 300 nM |  | 0.9 nM
4 | Nc1ncnc2c1ncn2C[C@@H](CO)OCP(=O)(O)O | >72 | >352 | > 289000 nM |  | 160 nM | >107 |  | >181 | 820 nM
5 | CCCCCCCC/C=C\CCCCCCCCOCCCOP(=O)([O-])CO[C@H](CO)Cn1cnc2c(N)ncnc21.[Na+] | 2200 | 25000 | 74800 nM | 18 nM | 100 nM | 4156 | 34 nM | 750 | 3 nM
6 | CCCCCCCCCCCCCCCCCCOCCOP(=O)([O-])CO[C@H](CO)Cn1cnc2c(N)ncnc21.[Na+] | 75 | 500 | 1500 nM |  | 3 nM | 150 |  | 500 | 3 nM
7 | CCCCCCCCCCCCCCCCOCCCOP(=O)(O)CO[C@H](CO)Cn1ccc(N)nc1=O [BRINCIDOFOVIR] |  |  |  | 80 nM | 0.9 nM |  | 60 nM |  | 0.9 nM
8 | Nc1ccn(C[C@@H](CO)OCP(=O)(O)O)c(=O)n1.O.O [CIDOFOVIR] | >10.3 | >264 | > 317000 nM | 25300 nM | 40 nM | >12.5 | 30700 nM | >7925 | 1200 nM
